Laboratory results: ChEMBL document CHEMBL1833790, “N-(2-{3-[3,5-bis(trifluoromethyl)phenyl]ureido}ethyl)-glycyrrhetinamide (6b): a novel anticancer glycyrrhetinic acid derivative that targets the proteasome and displays anti-kinase activity” (J Med Chem, 2011)
Active and inactive are the calls of the source. The rule behind the calls is not given here.

Key:
[1] = target: Insulin-like growth factor 1 receptor (Homo sapiens) (UniProt P08069); test: Inhibition of IGF-R1 at 1 uM by radiometric assay
[2] = target: Megakaryocyte-associated tyrosine-protein kinase (Homo sapiens) (UniProt P42679); test: Inhibition of MATK at 1 uM by radiometric assay
[3] = target: T1, Peroxisome proliferator-activated receptor gamma (Homo sapiens) (UniProt P37231); test: Activation of PPARgamma activity in human U373 cells at 90 uM after 6 hrs by spectrophotometric analysis relative to control; format: cell-based; conditions: U-373MG ATCC, 7 uM, in the assay text read “at 7 uM” for “at 90 uM”
T1 sequence (whole entry): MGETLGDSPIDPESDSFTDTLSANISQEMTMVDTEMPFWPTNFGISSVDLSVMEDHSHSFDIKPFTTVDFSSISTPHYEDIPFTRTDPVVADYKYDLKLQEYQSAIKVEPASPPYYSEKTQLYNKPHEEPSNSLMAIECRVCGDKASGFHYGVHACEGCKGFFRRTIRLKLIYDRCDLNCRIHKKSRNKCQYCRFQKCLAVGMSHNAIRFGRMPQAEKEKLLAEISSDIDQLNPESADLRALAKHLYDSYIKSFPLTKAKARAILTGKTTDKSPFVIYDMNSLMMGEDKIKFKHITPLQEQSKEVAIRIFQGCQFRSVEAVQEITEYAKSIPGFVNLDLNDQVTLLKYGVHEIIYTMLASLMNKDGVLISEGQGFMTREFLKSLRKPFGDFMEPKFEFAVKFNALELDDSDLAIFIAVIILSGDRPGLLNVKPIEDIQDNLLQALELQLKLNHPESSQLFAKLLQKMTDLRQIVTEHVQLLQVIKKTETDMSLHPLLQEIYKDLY
Outline: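 U373 glioblastoma cells were exposed for 6 h. Nuclear extracts were prepared by hypotonic buffer, NP-40 lysis and a protease-inhibitor extraction buffer. Extracts were bound overnight at 4 °C in a PPAR-γ transcription-factor plate, then probed with primary antibody and HRP anti-rabbit secondary, 1 h each at room temperature. Developer ran 45 min, read at 450 nm. Triplicates, mean ± SD versus control.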

U-373MG ATCC [4] = test: Inhibition of chymotrypsin-like activity of 20S proteasome in human U373 at 7 uM after 2 days by bioluminescence assay; format: cell-based
Outline: (§1)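 U373 GBM cells seeded at 5000 cells/mL and grown 48 h, then treated for two days. Cells washed in PBS and permeabilised with 0.025% digitonin. Proteasome-Glo reagent added with Suc-LLVY-Glo (chymotrypsin-like), Z-LRR-Glo (trypsin-like) or Z-nLPnLD-Glo (caspase-like) substrate. Luminescence read after 10 min in the dark and normalised to a parallel MTT viability assay; triplicates. MG-132 at 0.5 μM used as reference.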

U-373MG ATCC [5] = test: Inhibition of trypsin-like activity of 20S proteasome in human U373 cells at 7 uM after 2 days by bioluminescence assay; format: cell-based; outline: as §1
U-373MG ATCC [6] = test: Inhibition of caspase-like activity of 20S proteasome in human U373 cells at 7 uM after 2 days by bioluminescence assay; format: cell-based; outline: as §1
U-373MG ATCC [7] = test: Inhibition of chymotrypsin-like activity of 20S proteasome in human U373 cells at 60 uM after 2 days by bioluminescence assay; format: cell-based; outline: as §1
U-373MG ATCC [8] = test: Inhibition of trypsin-like activity of 20S proteasome in human U373 cells at 60 uM after 2 days by bioluminescence assay; format: cell-based; outline: as §1
U-373MG ATCC [9] = test: Inhibition of caspase-like activity of 20S proteasome in human U373 cells at 60 uM after 2 days by bioluminescence assay; format: cell-based; outline: as §1
U-373MG ATCC [10] = test: Inhibition of chymotrypsin-like activity of 20S proteasome in human U373 cells at 0.5 uM after 2 days by bioluminescence assay; format: cell-based; outline: as §1
U-373MG ATCC [11] = test: Inhibition of trypsin-like activity of 20S proteasome in human U373 cells at 0.5 uM after 2 days by bioluminescence assay; format: cell-based; outline: as §1
U-373MG ATCC [12] = test: Inhibition of caspase-like activity of 20S proteasome in human U373 cells at 0.5 uM after 2 days by bioluminescence assay; format: cell-based; outline: as §1
[13] = Chemical stability of the compound in MEM cell culture medium after 7 days by HPLC analysis; format: physicochemical; conditions: read-out: Stability
Outline: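 Compound incubated in MEM culture medium at 37 °C for 7 days, then analysed by HPLC on RX-C8 (5 μm) column with MeOH–water 90:10 (0.1% TFA), diode-array detection. Expressed as % of incubated compound recovered.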

A549 [14] = test: Growth inhibition in apoptosis-resistant human A549 after 3 days by MTT assay; format: functional; conditions: A549, 72 h
Outline: (§2)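 Cells grown in RPMI with 10% heat-inactivated FCS, 4 mM glutamine, gentamicin and penicillin–streptomycin. Drug exposure 3 days, growth read by MTT colorimetric assay. Nine concentrations from 0.01 to 100 μM in semilog steps, six replicates each; IC50 derived per cell line.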

SK-MEL-28 = test: Growth inhibition in apoptosis-resistant human SK-MEL-28 after 3 days by MTT assay; format: functional; conditions: SK-MEL-28, 72 h; outline: as §2
T98G = test: Growth inhibition in apoptosis-resistant human T98G after 3 days by MTT assay; format: functional; conditions: 72 h; outline: as §2
[15] = Growth inhibition in apoptosis-resistant human U373 after 3 days by MTT assay; format: functional, U-373MG ATCC; conditions: U373 MG, 72 h; outline: as §2
Hs 683 = test: Growth inhibition in apoptosis-sensitive human Hs683 after 3 days by MTT assay; format: functional; conditions: Hs 683, 72 h; outline: as §2
PC-3 = test: Growth inhibition in apoptosis-sensitive human PC3 after 3 days by MTT assay; format: functional; conditions: PC-3, 72 h; outline: as §2
MCF7 = test: Growth inhibition in apoptosis-sensitive human MCF7 after 3 days by MTT assay; format: functional; conditions: MCF7, 72 h; outline: as §2
B16-F10 = test: Growth inhibition in mouse B16F10 after 3 days by MTT assay; format: functional; conditions: B16-F10, 72 h; outline: as §2
A549 [16] = test: Cytostatic activity against human A549 cells assessed as accumulation of cells in G1 phase at 10 uM after 48 to 72 hrs by TUNEL-based flow cytometric analysis; format: functional, cell-based
Outline: (§3)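 A549 NSCLC and U373 GBM cells were treated 48 or 72 h and analysed with the APO AF kit. TUNEL labelling ran 1 h at 37 °C, followed by propidium iodide (5 μg/mL) with RNase. Apoptotic fraction and % cells in G1 were measured by flow cytometry. Kit negative/positive controls and 1 μM narciclasine-treated PC-3 cells served as controls.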

U-373MG ATCC [17] = test: Cytostatic activity against human U373 cells assessed as accumulation of cells in G1 phase at 10 uM after 48 to 72 hrs by TUNEL-based flow cytometric analysis; format: functional, cell-based; outline: as §3
A549 [18] = test: Induction of apoptosis in human A549 cells assessed as proapoptotic effect at 10 uM after 48 to 72 hrs by TUNEL-based flow cytometric analysis; format: functional, cell-based; outline: as §3
U-373MG ATCC [19] = test: Induction of apoptosis in human U373 cells assessed as proapoptotic effect at 10 uM after 48 to 72 hrs by TUNEL-based flow cytometric analysis; format: functional, cell-based; outline: as §3
[20] = target: ALK tyrosine kinase receptor (Homo sapiens) (UniProt Q9UM73); test: Inhibition of ALK at 1 uM by radiometric assay
Outline: (§4)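 Radiometric ³³PanQinase activity assay across a panel of 333 protein kinases. Compound added from a 2 × 10⁻⁵ M working solution in 10% DMSO (diluted in water from a 100% DMSO stock), giving 1 μM final in the assay.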

[21] = target: Cytoplasmic tyrosine-protein kinase BMX (Homo sapiens) (UniProt P51813); test: Inhibition of BMX at 1 uM by radiometric assay; outline: as §4
[22] = target: Serine/threonine-protein kinase PAK 2 (Homo sapiens) (UniProt Q13177); test: Inhibition of PAK2 at 1 uM by radiometric assay
[23] = target: Ephrin type-B receptor 1 (Homo sapiens) (UniProt P54762); test: Inhibition of EPHB1 at 1 uM by radiometric assay; outline: as §4
[24] = target: Ephrin type-B receptor 4 (Homo sapiens) (UniProt P54760); test: Inhibition of EPHB4 at 1 uM by radiometric assay; outline: as §4
[25] = target: Tyrosine-protein kinase ZAP-70 (Homo sapiens) (UniProt P43403); test: Inhibition of ZAP70 at 1 uM by radiometric assay
[26] = target: Fibroblast growth factor receptor 2 (Homo sapiens) (UniProt P21802); test: Inhibition of FGFR2 at 1 uM by radiometric assay; outline: as §4
[27] = target: Tyrosine-protein kinase Fes/Fps (Homo sapiens) (UniProt P07332); test: Inhibition of FES at 1 uM by radiometric assay; outline: as §4
[28] = target: Tyrosine-protein kinase Fyn (Homo sapiens) (UniProt P06241); test: Inhibition of FYN at 1 uM by radiometric assay
[29] = target: T1, Peroxisome proliferator-activated receptor gamma (Homo sapiens); test: Inhibition of PPARgamma activity in human U373 cells at 3 uM after 6 hrs by spectrophotometric analysis relative to control; format: cell-based; conditions: U-373MG ATCC
Outline: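 Human U373 glioblastoma cells exposed to compound for 6 h, then detached with trypsin. Nuclear extracts prepared by hypotonic lysis with Nonidet P-40 and extraction buffer with protease inhibitor, clarified at 14 000 g, 4 °C. Extracts bound overnight at 4 °C in a PPAR-γ transcription factor ELISA kit, with primary antibody then HRP anti-rabbit. Absorbance read at 450 nm; triplicates, mean ± SD versus control.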

U-373MG ATCC [30] = test: Activation of chymotrypsin-like activity of 20S proteasome in human U373 cells at 3 uM after 2 days by bioluminescence assay; format: cell-based
Outline: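 Chymotrypsin-like site, substrate Suc-LLVY-Glo. U373 cells were seeded at 5000 cells/mL for 48 h and exposed two days. After a PBS wash and 0.025% digitonin permeabilisation, Proteasome-Glo reagent was added. Bioluminescence was read after 10 min dark incubation. Triplicates, normalised by a concurrent MTT viability assay run in identical conditions.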

U-373MG ATCC [31] = test: Inhibition of trypsin-like activity of 20S proteasome in human U373 cells at 3 uM after 2 days by bioluminescence assay; format: cell-based; outline: as §1
U-373MG ATCC [32] = test: Activation of caspase-like activity of 20S proteasome in human U373 cells at 3 uM after 2 days by bioluminescence assay; format: cell-based
Outline: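 Caspase-like site, substrate Z-nLPnLD-Glo. U373 cells were plated at 5000 cells/mL for 48 h, then treated two days. Cells were PBS-washed and permeabilised with 0.025% digitonin before Proteasome-Glo reagent was added. Luminescence was read after 10 min in the dark. Triplicates, normalised to a parallel MTT viability assay under identical conditions.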

Sequence of Ephrin type-B receptor 4 (Homo sapiens) (P54760 whole entry): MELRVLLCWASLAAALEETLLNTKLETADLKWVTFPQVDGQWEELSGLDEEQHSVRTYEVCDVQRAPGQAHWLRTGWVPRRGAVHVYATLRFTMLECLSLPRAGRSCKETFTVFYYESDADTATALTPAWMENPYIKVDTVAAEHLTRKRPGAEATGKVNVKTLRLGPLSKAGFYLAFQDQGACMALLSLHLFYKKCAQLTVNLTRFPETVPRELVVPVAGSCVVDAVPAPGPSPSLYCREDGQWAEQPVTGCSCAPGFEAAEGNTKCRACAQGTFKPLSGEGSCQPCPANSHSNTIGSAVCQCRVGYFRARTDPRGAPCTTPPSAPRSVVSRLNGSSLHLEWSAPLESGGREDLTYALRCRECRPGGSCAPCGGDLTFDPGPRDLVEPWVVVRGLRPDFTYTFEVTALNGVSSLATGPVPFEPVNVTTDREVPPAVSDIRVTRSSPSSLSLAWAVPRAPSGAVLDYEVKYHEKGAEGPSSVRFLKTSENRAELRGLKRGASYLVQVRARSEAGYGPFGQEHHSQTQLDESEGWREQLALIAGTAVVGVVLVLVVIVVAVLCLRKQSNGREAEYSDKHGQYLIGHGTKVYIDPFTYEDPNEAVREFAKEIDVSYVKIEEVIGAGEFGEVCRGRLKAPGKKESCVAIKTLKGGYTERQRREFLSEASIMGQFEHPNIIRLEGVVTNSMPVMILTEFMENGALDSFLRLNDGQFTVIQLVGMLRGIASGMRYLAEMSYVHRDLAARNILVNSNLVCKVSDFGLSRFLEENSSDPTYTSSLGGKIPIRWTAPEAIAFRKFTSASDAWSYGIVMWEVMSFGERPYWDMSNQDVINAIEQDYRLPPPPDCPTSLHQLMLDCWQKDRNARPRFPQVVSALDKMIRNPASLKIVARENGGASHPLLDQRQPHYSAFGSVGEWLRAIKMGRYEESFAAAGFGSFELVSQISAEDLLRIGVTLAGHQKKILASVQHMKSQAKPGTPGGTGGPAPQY
Sequence of Fibroblast growth factor receptor 2 (Homo sapiens) (P21802 22-821 limits assumed): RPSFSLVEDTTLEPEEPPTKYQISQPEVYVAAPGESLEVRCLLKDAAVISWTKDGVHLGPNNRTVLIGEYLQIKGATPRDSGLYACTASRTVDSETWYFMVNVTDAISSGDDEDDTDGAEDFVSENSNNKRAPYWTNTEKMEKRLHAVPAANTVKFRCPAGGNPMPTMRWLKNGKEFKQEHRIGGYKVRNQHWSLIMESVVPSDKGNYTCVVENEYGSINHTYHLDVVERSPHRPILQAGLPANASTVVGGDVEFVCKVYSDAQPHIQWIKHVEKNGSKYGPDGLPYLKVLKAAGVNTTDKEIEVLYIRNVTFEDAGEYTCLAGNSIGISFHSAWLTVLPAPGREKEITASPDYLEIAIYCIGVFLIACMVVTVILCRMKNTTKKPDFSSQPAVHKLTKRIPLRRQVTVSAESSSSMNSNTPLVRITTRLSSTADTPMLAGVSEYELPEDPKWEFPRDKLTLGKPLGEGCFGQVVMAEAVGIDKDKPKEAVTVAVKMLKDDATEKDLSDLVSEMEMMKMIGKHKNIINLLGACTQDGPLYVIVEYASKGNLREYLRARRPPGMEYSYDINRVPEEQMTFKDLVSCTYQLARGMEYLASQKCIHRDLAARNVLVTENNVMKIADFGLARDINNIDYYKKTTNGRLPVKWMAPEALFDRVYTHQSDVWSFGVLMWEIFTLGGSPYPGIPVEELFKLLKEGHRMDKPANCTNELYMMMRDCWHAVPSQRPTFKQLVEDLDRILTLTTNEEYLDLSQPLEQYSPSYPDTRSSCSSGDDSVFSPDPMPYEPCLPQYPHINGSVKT
Sequence of Tyrosine-protein kinase Fes/Fps (Homo sapiens) (P07332 whole entry): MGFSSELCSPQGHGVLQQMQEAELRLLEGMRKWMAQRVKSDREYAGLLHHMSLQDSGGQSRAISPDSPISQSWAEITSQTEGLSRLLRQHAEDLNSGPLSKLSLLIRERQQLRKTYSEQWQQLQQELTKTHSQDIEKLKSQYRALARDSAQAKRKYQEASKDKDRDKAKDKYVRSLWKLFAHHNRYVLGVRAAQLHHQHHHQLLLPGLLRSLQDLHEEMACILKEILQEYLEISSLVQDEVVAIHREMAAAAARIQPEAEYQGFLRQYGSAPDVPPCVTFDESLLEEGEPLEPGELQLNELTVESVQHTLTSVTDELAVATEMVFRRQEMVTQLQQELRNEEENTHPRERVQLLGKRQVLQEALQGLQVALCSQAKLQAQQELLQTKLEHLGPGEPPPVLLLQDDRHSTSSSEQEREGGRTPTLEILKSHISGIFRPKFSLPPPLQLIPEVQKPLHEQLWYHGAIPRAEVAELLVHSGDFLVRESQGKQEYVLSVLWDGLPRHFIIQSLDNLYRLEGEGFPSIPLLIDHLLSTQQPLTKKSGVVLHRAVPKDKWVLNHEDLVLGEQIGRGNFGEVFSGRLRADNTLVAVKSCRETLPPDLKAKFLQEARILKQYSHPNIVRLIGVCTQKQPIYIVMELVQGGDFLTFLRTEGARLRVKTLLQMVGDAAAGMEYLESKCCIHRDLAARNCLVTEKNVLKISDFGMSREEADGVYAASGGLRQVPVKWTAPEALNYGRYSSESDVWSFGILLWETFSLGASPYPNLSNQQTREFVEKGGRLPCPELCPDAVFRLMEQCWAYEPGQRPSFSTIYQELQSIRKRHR
Sequence of Cytoplasmic tyrosine-protein kinase BMX (Homo sapiens) (P51813 whole entry): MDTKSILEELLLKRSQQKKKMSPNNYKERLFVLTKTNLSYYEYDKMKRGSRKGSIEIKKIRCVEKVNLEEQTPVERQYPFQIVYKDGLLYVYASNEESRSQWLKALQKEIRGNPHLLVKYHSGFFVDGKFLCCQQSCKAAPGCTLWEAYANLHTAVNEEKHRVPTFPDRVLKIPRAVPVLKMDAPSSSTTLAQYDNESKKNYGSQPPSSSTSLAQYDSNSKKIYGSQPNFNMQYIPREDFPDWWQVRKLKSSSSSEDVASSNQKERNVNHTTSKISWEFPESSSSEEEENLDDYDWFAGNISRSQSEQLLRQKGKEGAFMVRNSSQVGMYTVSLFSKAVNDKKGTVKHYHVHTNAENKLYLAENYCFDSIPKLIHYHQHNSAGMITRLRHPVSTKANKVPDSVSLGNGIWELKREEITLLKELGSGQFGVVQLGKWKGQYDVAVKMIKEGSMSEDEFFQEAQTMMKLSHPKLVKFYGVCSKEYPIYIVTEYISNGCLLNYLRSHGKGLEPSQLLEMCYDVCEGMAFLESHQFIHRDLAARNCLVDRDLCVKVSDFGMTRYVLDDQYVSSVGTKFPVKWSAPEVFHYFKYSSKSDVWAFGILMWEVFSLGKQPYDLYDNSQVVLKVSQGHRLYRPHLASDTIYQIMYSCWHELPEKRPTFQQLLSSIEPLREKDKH
Sequence of Tyrosine-protein kinase Fyn (Homo sapiens) (P06241 2-537 limits assumed): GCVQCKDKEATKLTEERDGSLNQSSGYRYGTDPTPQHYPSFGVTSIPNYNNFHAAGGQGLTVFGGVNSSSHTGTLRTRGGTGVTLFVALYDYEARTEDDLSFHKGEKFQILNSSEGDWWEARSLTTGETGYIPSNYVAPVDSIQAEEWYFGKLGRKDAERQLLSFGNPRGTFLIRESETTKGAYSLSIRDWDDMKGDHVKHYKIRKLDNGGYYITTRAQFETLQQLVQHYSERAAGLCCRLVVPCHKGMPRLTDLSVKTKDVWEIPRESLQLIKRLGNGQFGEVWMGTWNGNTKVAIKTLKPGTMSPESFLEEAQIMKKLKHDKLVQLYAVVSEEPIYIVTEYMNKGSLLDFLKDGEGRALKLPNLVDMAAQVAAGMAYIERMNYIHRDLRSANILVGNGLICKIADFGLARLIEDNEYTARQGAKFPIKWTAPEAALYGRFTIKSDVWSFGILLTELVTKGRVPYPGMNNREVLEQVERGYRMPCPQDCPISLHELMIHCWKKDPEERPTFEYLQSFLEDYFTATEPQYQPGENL
Sequence of Ephrin type-B receptor 1 (Homo sapiens) (P54762 whole entry): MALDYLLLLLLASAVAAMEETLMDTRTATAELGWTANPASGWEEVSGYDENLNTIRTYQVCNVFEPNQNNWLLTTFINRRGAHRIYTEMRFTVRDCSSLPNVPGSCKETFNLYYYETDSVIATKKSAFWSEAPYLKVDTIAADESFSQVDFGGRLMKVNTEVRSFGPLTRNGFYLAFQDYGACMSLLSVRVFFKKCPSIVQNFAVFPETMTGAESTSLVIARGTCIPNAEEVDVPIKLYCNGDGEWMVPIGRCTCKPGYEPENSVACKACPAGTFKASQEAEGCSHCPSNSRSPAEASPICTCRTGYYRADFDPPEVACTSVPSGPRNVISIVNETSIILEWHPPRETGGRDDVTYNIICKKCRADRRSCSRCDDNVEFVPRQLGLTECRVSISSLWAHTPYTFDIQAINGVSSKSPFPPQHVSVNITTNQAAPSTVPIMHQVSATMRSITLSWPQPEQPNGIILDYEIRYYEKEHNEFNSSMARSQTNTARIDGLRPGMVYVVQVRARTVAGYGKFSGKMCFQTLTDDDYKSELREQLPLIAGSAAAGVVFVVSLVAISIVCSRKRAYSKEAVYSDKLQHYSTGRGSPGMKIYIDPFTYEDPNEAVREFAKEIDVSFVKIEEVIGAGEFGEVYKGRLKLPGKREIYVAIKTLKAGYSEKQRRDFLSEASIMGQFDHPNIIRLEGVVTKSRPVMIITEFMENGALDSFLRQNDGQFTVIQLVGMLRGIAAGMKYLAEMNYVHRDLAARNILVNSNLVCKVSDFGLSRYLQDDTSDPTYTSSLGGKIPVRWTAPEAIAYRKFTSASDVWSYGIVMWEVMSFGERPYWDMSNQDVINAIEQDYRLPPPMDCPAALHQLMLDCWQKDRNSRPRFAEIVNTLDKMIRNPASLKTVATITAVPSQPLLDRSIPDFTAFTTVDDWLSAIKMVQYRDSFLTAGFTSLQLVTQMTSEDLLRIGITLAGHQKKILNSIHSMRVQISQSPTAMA

## CC1(C)[C@@H](O)CC[C@]2(C)[C@H]3C(=O)C=C4[C@@H]5C[C@@](C)(C(=O)NCCNC(=O)Nc6cc(C(F)(F)F)cc(C(F)(F)F)c6)CC[C@]5(C)CC[C@@]4(C)[C@]3(C)CC[C@@H]12
[1]
  inhibition: 64%
[2]
  inhibition: 50%
[3]
  Activity: Active
U-373MG ATCC [4]
  inhibition: Active
U-373MG ATCC [5]
  inhibition: Active
U-373MG ATCC [6]
  inhibition: Active
U-373MG ATCC [7]
  inhibition: Active
U-373MG ATCC [8]
  inhibition: Active
U-373MG ATCC [9]
  inhibition: Active
U-373MG ATCC [10]
  inhibition: Active
U-373MG ATCC [11]
  inhibition: Active
U-373MG ATCC [12]
  inhibition: Active
[13]
  remaining at 168 h: 98%
A549 [14]
  GI50: 7 µM
SK-MEL-28
  GI50: 9 µM
T98G
  GI50: 12 µM
[15]
  GI50: 6 µM
Hs 683
  GI50: 6 µM
PC-3
  GI50: 8 µM
MCF7
  GI50: 4 µM
B16-F10
  GI50: 4 µM
A549 [16]
  Activity: inactive
U-373MG ATCC [17]
  Activity: inactive
A549 [18]
  Activity: inactive
U-373MG ATCC [19]
  Activity: inactive
[20]
  inhibition: 69%
[21]
  inhibition: 52%
[22]
  inhibition: 51%
[23]
  inhibition: 64%
[24]
  inhibition: 64%
[25]
  inhibition: 67%
[26]
  inhibition: 67%
[27]
  inhibition: 59%
[28]
  inhibition: 72%

## COc1cc(/C=C/C(C)=O)ccc1OC(=O)[C@@]1(C)CC[C@]2(C)CC[C@]3(C)C(=CC(=O)[C@@H]4[C@@]5(C)CC[C@H](O)C(C)(C)[C@@H]5CC[C@]43C)[C@@H]2C1
[29]
  inhibition: Active
U-373MG ATCC [30]
  Activity: Active
U-373MG ATCC [31]
  inhibition: Active
U-373MG ATCC [32]
  Activity: Active
[13]
  remaining at 168 h: 68%
A549 [14]
  GI50: 2 µM
SK-MEL-28
  GI50: 3 µM
T98G
  GI50: 3 µM
[15]
  GI50: 2 µM
Hs 683
  GI50: 3 µM
PC-3
  GI50: 2 µM
MCF7
  GI50: 3 µM
B16-F10
  GI50: 3 µM
